Data set [1] deals with T1, Retinoic acid receptor RXR-alpha/Vitamin D3 receptor (Homo sapiens, UniProt P11473+P19793).
T1 sequence (P11473 whole entry): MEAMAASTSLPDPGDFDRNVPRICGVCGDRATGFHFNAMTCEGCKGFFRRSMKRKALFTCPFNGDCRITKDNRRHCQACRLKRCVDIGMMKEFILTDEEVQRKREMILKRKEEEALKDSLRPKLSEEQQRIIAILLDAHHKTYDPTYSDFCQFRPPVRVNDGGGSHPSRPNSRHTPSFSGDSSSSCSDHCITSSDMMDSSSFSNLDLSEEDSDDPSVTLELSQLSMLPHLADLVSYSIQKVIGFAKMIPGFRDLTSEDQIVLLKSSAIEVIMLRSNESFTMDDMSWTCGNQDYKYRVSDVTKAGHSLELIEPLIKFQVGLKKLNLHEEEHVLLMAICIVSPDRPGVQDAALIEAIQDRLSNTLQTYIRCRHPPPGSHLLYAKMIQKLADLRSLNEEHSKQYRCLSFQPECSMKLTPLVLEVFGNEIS
T1 sequence (P19793 whole entry): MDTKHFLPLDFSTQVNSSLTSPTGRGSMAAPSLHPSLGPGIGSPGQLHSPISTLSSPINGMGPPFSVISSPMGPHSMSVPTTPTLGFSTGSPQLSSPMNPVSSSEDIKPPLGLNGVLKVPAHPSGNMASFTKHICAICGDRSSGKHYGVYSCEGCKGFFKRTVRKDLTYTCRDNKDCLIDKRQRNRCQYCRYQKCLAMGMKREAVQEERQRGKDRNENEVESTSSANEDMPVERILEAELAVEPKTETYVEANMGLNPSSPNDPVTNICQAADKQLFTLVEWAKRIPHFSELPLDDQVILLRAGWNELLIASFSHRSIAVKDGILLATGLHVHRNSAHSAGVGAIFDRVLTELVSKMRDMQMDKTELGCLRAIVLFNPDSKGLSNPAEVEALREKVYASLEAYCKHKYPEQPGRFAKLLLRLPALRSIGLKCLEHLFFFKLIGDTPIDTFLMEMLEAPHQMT
Description: Transactivation of recombinant human VDR/RXRalpha expressed in HEK293 cells after 24 hrs by Dual-luciferase reporter gene assay. The data set is classed as cell-based. In general terms: Reporter assays use an easily measured gene product as a stand-in for the process of interest.

The subject of data set [2] is MCF7. Description: Cell cycle arrest in human MCF7 cells expressing scrambled siRNA assessed as accumulation at G2/M phase at 1 uM after 24 hrs by propidium iodide staining based flow cytometry (reference value: 19.6%). The data set is classed as functional. A general note: In flow cytometry, cells or beads pass a laser one at a time.
Data set [3] concerns MCF7. Description: Cell cycle arrest in human MCF7 cells expressing VDR siRNA assessed as accumulation at G0/G1 phase at 1 uM after 24 hrs by propidium iodide staining based flow cytometry (reference value: 49.17%). The data set is classed as functional.
Data set [4] has as its system MCF7. Kind of data set: Induction of apoptosis in human MCF7 cells expressing scrambled siRNA assessed as early apoptotic cells at 1 uM after 24 hrs by Annexin-V-FITC/propidium iodide staining based flow cytometry (reference value: 0.93%). The class given is functional.
Data set [5] has as its system MCF7. Kind of data set: Induction of apoptosis in human MCF7 cells expressing scrambled siRNA assessed as late apoptotic cells at 1 uM after 24 hrs by Annexin-V-FITC/propidium iodide staining based flow cytometry (reference value: 0.98%). The data set is classed as functional.
The test system of data set [6] is MCF7. Kind of data set: Induction of apoptosis in human MCF7 cells expressing VDR siRNA assessed as live cells at 1 uM after 24 hrs by Annexin-V-FITC/propidium iodide staining based flow cytometry (reference value: 98.35%). The data set is classed as functional.
In data set [7] the test system is MCF7. Kind of data set: Induction of apoptosis in human MCF7 cells expressing VDR siRNA assessed as late apoptotic cells at 1 uM after 24 hrs by Annexin-V-FITC/propidium iodide staining based flow cytometry (reference value: 1.01%). The class given is functional.
Data set [8] has as its system MCF7. Description: Induction of apoptosis in human MCF7 cells assessed as upregulation of Bax expression at 1 uM after 24 hrs by Western blot analysis. The class given is functional, cell-based. In a few lines: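 MCF-7 cells treated at 1 µM for 24 h. Lysates resolved by 10% SDS-PAGE and transferred to PVDF. Probed with rabbit anti-p21, anti-p27 and anti-Bax antibodies, with mouse anti-β-actin as loading control. HRP-conjugated secondary antibodies; bands detected on an infrared scanner.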

A short description of data set [9]: Solubility of the compound in water at pH 7.4 by HPLC method. The data set is classed as physicochemical. In outline: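 Aqueous solubility measured at pH 7.4, with samples quantified by HPLC.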
A short description of data set [10]: Half life in rat liver microsomes in presence of NADPH by HPLC method. The class given is ADME, microsome. In a few lines: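 Compounds incubated with rat liver microsomes plus NADPH. Remaining compound quantified by HPLC at 0, 5, 10, 20, 30, 45, 60 and 90 min, and half-life calculated.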
The nature of data set [11]: Mean residence time in Sprague-Dawley rat at 20 mg/kg, ip by HPLC method. The class given is ADME, organism-based. Conditions: in vivo. In outline:
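Male Sprague-Dawley rats, 180–220 g, n = 3 per group. Dosed iv at 5 mg/kg or ip at 20 mg/kg in ethanol/EL/saline (1:1:18). Plasma sampled at 0, 0.083, 0.167, 0.25, 0.5, 1, 2, 4, 8, 12 and 24 h and centrifuged 12000 rpm for 10 min. Plasma drug measured by HPLC; parameters by PK modelling; mean ± SD.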

Data set [12] has as its system Mus musculus. Kind of data set: Hypercalcemic effect in Balb/c nude mouse xenografted with human MCF7 cells assessed as effect on serum calcium level at 10 mg/kg, ip administered three times a week for three weeks starting from day 7 after tumor cell inoculation measured on day 17 during compound dosing (reference value: 0.6 umol/ml). The data set is classed as ADME, organism-based. Conditions: in vivo.

The test system of data set [13] is Mus musculus. Description: Hypercalcemic effect in Balb/c nude mouse xenografted with human MCF7 cells assessed as effect on serum calcium level at 10 mg/kg, ip administered three times a week for three weeks starting from day 7 after tumor cell inoculation measured on day 27 (reference value: 0.6 umol/ml). Conditions: in vivo. The data set is classed as ADME, organism-based.

The structures appear in SMILES notation. pEC50: −log10 of the molar value. In brackets after ≈: the same amount, converted by molar mass. Activity calls are given as the source filed them.

A word on the pEC50: it is the EC50 on a negative log10 scale, so that one unit is a factor of ten. A word on the solubility: it is how much of the substance goes into solution per volume. A higher solubility goes with much dissolved substance. As a reminder, the half-life is the time needed for the level to fall by half in the phase considered. One may read the MRT as the average time that molecules of a dose stay in the body. In the case of `CCN(CC)CCNC(=O)c1cc(C(CC)(CC)c2ccc(OCS(=O)(=O)c3ccccc3)c(C)c2)cn1CC`, the pEC50 in data set [1] is 7.42. The Activity in data set [2] came to 13.22%; in data set [3], 50.69%; in data set [4], 1.21%; in data set [5], 3.37%; in data set [6], 97.48%; in data set [7] it was 1.57%. Also, the Activity result in data set [12] and in data set [13] was “Non-Toxic” in each case. Besides, in [8], the result was Active. Moreover, the solubility in data set [9] came out at 85.3 µg/mL (≈ 150 µM). The half-life in data set [10] worked out at 0.987 h. The MRT in data set [11] was determined as 11.9 h.
Take `CCN(CC)CCNC(=O)c1ccc(C(CC)(CC)c2ccc(OCSC)c(C)c2)n1CC`: the pEC50 in data set [1] was 8.19. In addition, the Activity in data set [2] is 15.96%; in data set [3], 50.3%; in [4] it was 1.31%; in [5] it was 3.65%; in [6], 97.35%; in data set [7] it was 1.67%. The Activity entry in data set [12] and in [13] was “Non-Toxic” in each case. The outcome in data set [8] was Active. The amount in solution in data set [9] (solubility) came to 74.6 µg/mL (≈ 157 µM). Further, the half-life in data set [10] was 0.954 h. The MRT in data set [11] was 15.7 h.

These data come from ChEMBL document CHEMBL4270638, “Sulfonyl-containing phenyl-pyrrolyl pentane analogues: Novel non-secosteroidal vitamin D receptor modulators with favorable physicochemical properties, pharmacokinetic properties and anti-tumor activity” (Eur J Med Chem, 2018).
